The species entered for assay [1] is Oryctolagus cuniculus. Nature of the assay: Mydriatic effect in rabbit assessed as change in pupil diameter under constant light at 0.02 M after 10 mins. Type of assay: functional. An outline of the steps:
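Rabbits (2.5–3.0 kg, either sex), randomised into groups of five. 0.05 ml agent dropped into left eye, right eye as control reference. Left pupil diameter (mm) read under constant light before and 10 min after dosing. Significance by Student's t-test, P < 0.05.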

Assay [2] can be described thus: Displacement of [3H]NMS from mAChR in SD rat submandibulary gland by rapid filtration technique. The gist of the method: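 Membranes from male SD rat (220–240 g) submandibulary glands, homogenised in ice-cold 0.32 M sucrose/50 mM Tris pH 7.4, spun at 1000g then 20,000g, at 4 °C. Membranes (0.1 mg protein) incubated at 37 °C with [3H]NMS and increasing compound concentrations in Tris buffer. Filtered through glass fibre, washed three times. Run in duplicate. IC50 by curve fit, Ki by Cheng–Prusoff.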

The nature of assay [3]: (§1) Antagonist activity at guinea pig mAChR assessed as inhibition of carbachol-induced iris muscle contraction. Type of assay: functional, tissue-based, Cavia porcellus. The gist of the method:
(§2)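 pA2 values derived by Arunlakshana–Schild analysis of contraction responses; data as means SEM.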

For assay [4], the species on record is Oryctolagus cuniculus. Nature of the assay: Myotic effect in rabbit assessed as change in pupil diameter under constant light at 0.02 M after 10 mins. Type of assay: functional. The gist of the method:
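Twenty healthy rabbits (2.5–3.0 kg, either sex) were randomised into four groups of five. Left pupil diameter (mm) was read under constant light before and 10 min after 0.05 ml agent was dropped in; the right eye served as control reference. Significance by Student's t-test, P < 0.05.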

Assay [5] can be described thus: Agonist activity at guinea pig mAChR assessed as stimulation of carbachol-induced iris muscle contraction relative to carbachol. Type of assay: functional. The conditions noted are these: Cavia porcellus.
Assay [6] is filed under the species Cavia porcellus. Nature of the assay: (§3) Agonist activity at guinea pig mAChR assessed as stimulation of carbachol-induced iris muscle contraction. The class given is functional, tissue-based. The gist of the method: (§4)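 Iris contraction assay: EC50 (agonist concentration giving half-maximal response) and log concentration–response slopes obtained by nonlinear sigmoidal dose–response logistic curve fitting. Data given as means SEM; significance by Student's t-test, P < 0.05.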

A short description of assay [7]: as §3. Type of assay: functional, tissue-based, Cavia porcellus. The gist of the method: as §4
Assay [8] is filed under the species Cavia porcellus. The description is as §1. Type of assay: functional, tissue-based. An outline of the steps:
as §2

Structures are written as SMILES. The source made the active and inactive calls. The rule behind the calls is not given here.

The term Ki denotes a measure of affinity in units of concentration, obtained from inhibition or displacement. Higher therefore signals lower affinity. For orientation: pA2 means a measure of antagonist potency on a negative log scale. For orientation: Emax means the greatest response seen or fitted, relative to the assay's reference. Usually pEC50 stands for the negative decadic logarithm of the EC50, by convention in mol/L.

As to `CC(=O)O[C@H]1CC2C[C@@H](OC(=O)c3ccc([N+](=O)[O-])cc3)CC1N2C` (some centres undefined), the Activity in assay [1] amounted to 35.1%. Moreover, affinity in assay [2] was put at a Ki of 3.7 µM. In assay [3], the pA2 amounted to 6.11.
On to `CC(=O)O[C@H]1CC2C[C@@H](OS(=O)(=O)c3ccccc3)CC1N2C` (some centres undefined), for which affinity in assay [2] was put at a Ki of 0.04 µM. For the same molecule, the Activity in assay [4] is 44%; in assay [6], “Dose-dependent effect”. In assay [5], the Emax came to 87.1%. The pEC50 in assay [7] was 6.06.
For the molecule `C[N+](C)(C)CCOC(N)=O.[Cl-]` [CARBACHOL], the Emax in assay [5] came to 100%. For the same molecule, in assay [7], the pEC50 is on record as 6.57.
With `CC(=O)O[C@H]1CC2C[C@@H](OC(=O)c3ccc(Cl)cc3)CC1N2C` (some centres undefined), the Activity in assay [1] is 32.2%. This molecule came in with a Ki in assay [2] of 9 µM.
As for `CC(=O)O[C@@H]1CC2C[C@H](OS(=O)(=O)c3ccccc3)CC1N2C` (some centres undefined), in assay [4], the Activity stood at 4.7%.
As for `CC(=O)O[C@@H]1CC2C[C@H](OC(=O)c3ccc([N+](=O)[O-])cc3)CC1N2C` (some centres undefined), in assay [1], the Activity is on record as 3.7%. This molecule showed a Ki in assay [2] of 450 µM. Besides, the result in assay [8] was inactive.
Taken in the same sequence, the figures for `CC(=O)O[C@@H]1CC2C[C@H](OC(=O)c3ccc(Cl)cc3)CC1N2C` (some centres undefined) were 3%, 73 µM and “inactive”.

Values taken from ChEMBL document CHEMBL1139257, “The absolute configuration plays an important role in muscarinic activity of BGT-A and its analogs” (Bioorg Med Chem, 2008).
